Article PMC7141570 (Febs Letters, 2000)
“And” between values parts separate entries of the source, which are not always exact repeats. Identical values can stand only once. “Also recorded” adds a separate entry of the source. One block for each compound: values may come before it.

How the values were obtained:
[1] = target: T1, APN in rat brain membranes (Rattus norvegicus, UniProt P15684); experiment: Competition with [125I]RB 129 binding on rat brain membranes; settings: for inhibition of specific [125I]RB 129 binding (qualitative): rat brain membranes
T1 sequence (P15684 1-965): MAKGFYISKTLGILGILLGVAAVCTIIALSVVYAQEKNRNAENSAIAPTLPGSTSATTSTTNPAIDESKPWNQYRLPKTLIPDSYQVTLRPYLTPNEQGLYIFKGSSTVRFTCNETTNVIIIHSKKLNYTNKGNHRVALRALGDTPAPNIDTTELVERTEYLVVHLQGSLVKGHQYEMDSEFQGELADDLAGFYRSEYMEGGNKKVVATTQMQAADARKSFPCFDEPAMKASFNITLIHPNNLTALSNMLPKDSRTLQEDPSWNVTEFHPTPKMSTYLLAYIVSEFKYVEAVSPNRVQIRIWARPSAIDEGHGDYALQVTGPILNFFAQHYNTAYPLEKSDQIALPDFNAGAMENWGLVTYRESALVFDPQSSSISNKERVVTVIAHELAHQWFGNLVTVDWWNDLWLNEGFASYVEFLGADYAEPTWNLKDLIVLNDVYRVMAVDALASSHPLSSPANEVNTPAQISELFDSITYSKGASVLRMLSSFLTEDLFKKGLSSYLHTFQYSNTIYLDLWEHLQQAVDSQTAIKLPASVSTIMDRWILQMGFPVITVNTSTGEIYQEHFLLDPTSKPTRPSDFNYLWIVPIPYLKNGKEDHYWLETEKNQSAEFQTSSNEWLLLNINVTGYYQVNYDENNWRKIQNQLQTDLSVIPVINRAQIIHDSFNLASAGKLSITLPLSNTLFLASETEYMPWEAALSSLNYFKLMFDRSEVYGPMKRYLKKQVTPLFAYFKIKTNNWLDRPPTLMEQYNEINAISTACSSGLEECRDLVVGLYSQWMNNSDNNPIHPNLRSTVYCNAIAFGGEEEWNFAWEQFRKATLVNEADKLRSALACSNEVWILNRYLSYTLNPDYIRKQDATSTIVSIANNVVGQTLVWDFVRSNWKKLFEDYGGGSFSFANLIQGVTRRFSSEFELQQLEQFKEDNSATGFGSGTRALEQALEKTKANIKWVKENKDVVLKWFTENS

pure porcine APN = settings: read-out: K i in enzymatic studies; cited from earlier work
recombinant pig APN [2] = target: T2, recombinant pig APN (Sus scrofa, UniProt P15145); format: binding; settings: transfected COS-7 cell membranes
T2 sequence (P15145 1-963): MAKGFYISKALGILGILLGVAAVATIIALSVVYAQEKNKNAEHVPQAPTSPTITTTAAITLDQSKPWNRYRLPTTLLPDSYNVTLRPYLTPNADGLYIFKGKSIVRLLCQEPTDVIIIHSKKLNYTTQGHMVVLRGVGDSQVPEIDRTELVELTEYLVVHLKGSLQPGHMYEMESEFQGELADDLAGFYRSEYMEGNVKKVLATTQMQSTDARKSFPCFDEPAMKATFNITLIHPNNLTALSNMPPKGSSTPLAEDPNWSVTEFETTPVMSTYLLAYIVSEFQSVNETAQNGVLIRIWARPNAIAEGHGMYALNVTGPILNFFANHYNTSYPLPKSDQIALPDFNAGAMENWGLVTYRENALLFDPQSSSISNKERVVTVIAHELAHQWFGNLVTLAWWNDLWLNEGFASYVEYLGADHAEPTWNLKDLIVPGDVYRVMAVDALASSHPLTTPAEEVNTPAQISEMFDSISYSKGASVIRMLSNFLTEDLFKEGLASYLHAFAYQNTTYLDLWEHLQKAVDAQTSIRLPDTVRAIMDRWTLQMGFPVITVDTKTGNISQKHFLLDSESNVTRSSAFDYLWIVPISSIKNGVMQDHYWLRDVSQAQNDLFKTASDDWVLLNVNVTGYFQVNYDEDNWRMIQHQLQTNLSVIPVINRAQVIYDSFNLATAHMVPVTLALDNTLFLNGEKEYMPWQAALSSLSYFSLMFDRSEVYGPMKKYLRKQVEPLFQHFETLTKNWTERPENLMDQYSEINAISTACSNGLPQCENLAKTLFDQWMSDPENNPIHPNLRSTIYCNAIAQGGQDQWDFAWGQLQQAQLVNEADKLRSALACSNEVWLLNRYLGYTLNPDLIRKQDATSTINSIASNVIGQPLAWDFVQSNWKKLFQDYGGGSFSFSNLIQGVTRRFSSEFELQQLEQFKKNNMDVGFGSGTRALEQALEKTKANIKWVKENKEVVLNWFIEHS

NEP = settings: read-out: K i for NEP; enzymatic assay; cited from earlier work
[3] = target: T1, APN in rat brain membranes; experiment: [125I]RB 129 kinetic and saturation binding to rat brain membranes
Summary of the method: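 Rat brain minus cerebellum homogenised in 50 mM Tris–HCl pH 7.4, spun at 1000×g then 100 000×g; pellet resuspended in buffer with 0.02% bacitracin, 0.4–0.6 mg protein/ml. Incubations at 35°C with thiorphan. Kinetics used 100 pM [125I]RB 129, with dissociation started by 1 μM unlabeled RB 129 after 120 min. Saturation ran 0.075–8 nM for 80 min. Nonspecific binding defined with 1 μM RB 129; bound ligand collected on GF/B filters.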

recombinant pig APN [4] = target: T2, recombinant pig APN; format: binding
Summary of the method: (§1)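 Pig APN cDNA, wild-type or E350A, in pcDNA3 was electroporated (50 μg per 10×10^6 cells) into COS-7 cells grown in DMEM with 10% FCS, then kept 48 h at 37°C. Membranes (100 000×g) were resuspended in 50 mM Tris–HCl pH 7.4 with 0.02% bacitracin, 50–100 μg protein/tube. Saturation used 0.075–8 nM [125I]RB 129 for 80 min at 35°C with thiorphan, 1 μM RB 129 for nonspecific binding, GF/B filtration and Scatchard analysis.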

APN mutant E^350A = target: T3, APN mutant E^350A (Sus scrofa, UniProt P15145, E350A); experiment: [125I]RB 129 binding to mutated APN expressed in COS-7 cells; set-up: species or system pig; settings: E^350A mutated APN in COS-7 cells
T3 sequence (P15145 2-963 E350A): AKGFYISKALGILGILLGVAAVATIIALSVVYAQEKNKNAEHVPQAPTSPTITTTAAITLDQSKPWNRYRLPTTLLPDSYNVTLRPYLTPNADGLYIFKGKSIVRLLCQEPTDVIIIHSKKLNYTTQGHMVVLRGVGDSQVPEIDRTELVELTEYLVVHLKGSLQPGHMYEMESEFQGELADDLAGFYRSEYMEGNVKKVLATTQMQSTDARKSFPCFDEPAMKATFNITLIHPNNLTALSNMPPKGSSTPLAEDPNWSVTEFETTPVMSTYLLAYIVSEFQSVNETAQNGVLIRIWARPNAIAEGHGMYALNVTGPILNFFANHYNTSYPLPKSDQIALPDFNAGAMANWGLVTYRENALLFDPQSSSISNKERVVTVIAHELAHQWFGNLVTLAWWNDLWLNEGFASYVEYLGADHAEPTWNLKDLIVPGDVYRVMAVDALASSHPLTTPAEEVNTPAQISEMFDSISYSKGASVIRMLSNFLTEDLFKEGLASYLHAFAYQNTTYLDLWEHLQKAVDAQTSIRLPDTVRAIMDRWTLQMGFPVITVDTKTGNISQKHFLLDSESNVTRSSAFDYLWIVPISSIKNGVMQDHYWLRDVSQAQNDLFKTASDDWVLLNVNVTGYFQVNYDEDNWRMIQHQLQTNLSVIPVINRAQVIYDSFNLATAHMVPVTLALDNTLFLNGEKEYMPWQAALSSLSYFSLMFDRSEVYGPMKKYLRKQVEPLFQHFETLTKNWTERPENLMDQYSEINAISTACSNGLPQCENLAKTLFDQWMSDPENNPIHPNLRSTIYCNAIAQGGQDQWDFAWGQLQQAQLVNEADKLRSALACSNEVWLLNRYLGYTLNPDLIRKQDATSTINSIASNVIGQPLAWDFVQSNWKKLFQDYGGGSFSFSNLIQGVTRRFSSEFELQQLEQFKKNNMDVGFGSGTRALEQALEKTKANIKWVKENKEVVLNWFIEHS
Summary of the method: as §1

Compound: NC(CS)Cc1ccccc1 (stereo not shown) [Phe‐thiol]
inhibition of specific [125I]RB 129 binding (qualitative) [1]: concentration‐dependent inhibition
Ki (pure porcine APN): 12.1 nM

fold lower affinity in rat brain binding versus enzymatic assay ([1]; rat brain membrane K i vs enzymatic K i on porcine APN): more than 10 fold
inhibition of specific [125I]RB 129 binding (qualitative) [1]: concentration‐dependent inhibition
inhibition of specific [125I]RB 129 binding (qualitative) (recombinant pig APN [2]): concentration‐dependent inhibition
Compound: O=C(CC(Cc1ccccc1)C(=O)N[C@@H](Cc1ccccc1)C(=O)O)NO (stereo partly shown) [RB 38A]
Ki (pure porcine APN): 120 nM

inhibition of specific [125I]RB 129 binding (qualitative) [1]: concentration‐dependent inhibition
inhibition of specific [125I]RB 129 binding (qualitative) (recombinant pig APN [2]): concentration‐dependent inhibition
Compound: C[C@H](N)P(=O)(O)C[C@@H](Cc1ccccc1)C(=O)N[C@@H](Cc1ccc(O)c(I)c1)C(=O)O [RB 129, 2(S)‐benzyl‐3‐[hydroxy(1′(R)‐aminoethyl)phosphinyl]propanoyl‐L‐3‐iodotyrosine]
Ki (NEP): 23.6 nM

association rate constant, k +1 ([3]; 100 pM ligand, 35°C, rat brain membranes): 9.47e+07 M⁻¹ min⁻¹
incubation time to reach binding equilibrium ([3]; 100 pM, 35°C): 80 min
specific binding at routine protein concentration ([3]; 0.4–0.6 mg/ml rat brain membrane protein): 80–98%
dissociation rate constant (k −1) ([3]; dissociation initiated with 1 μM unlabeled RB 129, 35°C): 0.022 min⁻¹
specific binding at the K d value ([3]; rat brain homogenates): 95%
specific binding at routine protein concentration (recombinant pig APN [4]; 50–100 μg/ml recombinant APN protein): 80–98%
specific binding at the K d value (recombinant pig APN [4]; recombinant APN in COS-7 cells): ~92%
maximal capacity of binding sites (B max) (recombinant pig APN [4]; recombinant APN wild-type in COS-7 cells): 650±67 fmol/mg of protein
Compound: C[C@H](N)P(=O)(O)C[C@@H](Cc1ccccc1)C(=O)N[C@@H](Cc1ccc(O)c([125I])c1)C(=O)O [[^125I]RB 129, 2(S)‐benzyl‐3‐[hydroxy(1′(R)‐aminoethyl)phosphinyl]propanoyl‐L‐3‐[^125I]iodotyrosine]
maximal capacity of binding sites (B max) ([3]; saturation, rat brain homogenates): 722±88 fmol/mg of protein and 722 fmol/mg of protein
specific binding on mutated APN (APN mutant E^350A): No specific binding; also recorded: non‐measurable specific binding
